Assays:
Canis familiaris [1] = species: Canis familiaris; assay: Repolarization to reach -60mV, in canine Purkinje Fibers at a concentration of 0.01 uM at 300 ms (simulating tachycardia); type: functional, Canis lupus familiaris, Purkinje fiber
Outline: (§1)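 Isolated canine Purkinje fiber bundles were driven by square-wave pulses 2.0 ms long at 2× threshold and equilibrated ≥1 h to steady state. Each concentration was superfused 45–60 min before recording, and action potentials were sampled at 4–6 sites per fiber in control and after drug, giving Vmax and APD to −60 mV.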

Canis familiaris [2] = assay: Ventricular conduction time by the compound in open chest anesthetized dog, after iv administration at a dose of 0.25 mg/kg.; type: functional, Canis lupus familiaris, Heart
Outline: (§2)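 Mongrel dogs were anesthetized with sodium pentobarbital (30 mg/kg iv, then 5 mg/kg per h), the chest opened, and the heart paced at BCL 300 ms. Compound was given iv or intraduodenally. Ventricular conduction time was taken as the interval between electrograms at the proximal and distal sites of the recording electrode array. 2-5 dogs per dose.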

Canis familiaris [3] = species: Canis familiaris; assay: Maximum rate of rise of the upstroke of transmembrane potential, in canine Purkinje Fibers at a concentration of 0.03 uM at 1000 ms (simulating normal heart rate); type: functional; conditions: Canis lupus familiaris, Purkinje fiber; outline: as §1
Canis familiaris [4] = assay: Mean arterial pressure by the compound in open chest anesthetized dog, after iv administration at a dose of 0.05 mg/kg.; type: functional, Canis lupus familiaris, Artery
Outline: (§3)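 Hemodynamics (heart rate, mean arterial pressure) recorded in pentobarbital-anesthetized (30 mg/kg iv, 5 mg/kg per h maintenance) open-chest mongrel dogs during the refractoriness study at BCL 300 ms. Readings were taken before and after iv or intraduodenal compound and expressed as change from control.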

Canis familiaris [5] = species: Canis familiaris; assay: Maximum rate of rise of the upstroke of transmembrane potential, in canine Purkinje Fibers at a concentration of 0.03 uM at 300 ms (simulating tachycardia); type: functional; conditions: Canis lupus familiaris, Purkinje fiber; outline: as §1
Canis familiaris [6] = species: Canis familiaris; assay: Maximum rate of rise of the upstroke of transmembrane potential, in canine Purkinje Fibers at a concentration of 0.01 uM at 300 ms (simulating tachycardia); type: functional; conditions: Canis lupus familiaris, Purkinje fiber; outline: as §1
Canis familiaris [7] = assay: Atrial effective refractory period by the compound in open chest anesthetized dog, after iv administration at a dose of 0.25 mg/kg.; type: functional, Canis lupus familiaris, Cardiac atrium
Outline: (§4)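 Open-chest mongrel dogs under sodium pentobarbital anesthesia (30 mg/kg iv plus 5 mg/kg per h), paced at basic cycle length 300 ms. Atrial effective refractory period was determined by electrical stimulation before and after iv or intraduodenal compound and reported as change from control.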

Canis familiaris [8] = species: Canis familiaris; assay: repolarization to reach -60mV, in canine Purkinje Fibers at a concentration of 0.03 uM at 1000 ms (simulating normal heart rate); type: functional, Canis lupus familiaris, Purkinje fiber
Outline: (§5)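 Purkinje fiber bundles were stimulated with square-wave current pulses of 2.0 ms at twice threshold and equilibrated for at least 1 h, or until action potential parameters were steady. Each concentration was superfused for 45-60 min to reach steady state. Action potentials were recorded at four to six sites per fiber, under control and after drug.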

Canis familiaris [9] = assay: Heart beat by the compound in open chest anesthetized dog, after iv administration at a dose of 0.25 mg/kg.; type: functional, Canis lupus familiaris; outline: as §3
Canis familiaris [10] = assay: Atrial effective refractory period by the compound in open chest anesthetized dog, after iv administration at a dose of 0.50 mg/kg.; type: functional, Canis lupus familiaris, Cardiac atrium; conditions: dose 0.5 mg/kg; outline: as §4
Canis familiaris [11] = assay: Ventricular effective refractory period by the compound in open chest anesthetized dog, after iv administration at a dose of 0.50 mg/kg.; type: functional, Canis lupus familiaris, Heart; conditions: dose 0.5 mg/kg
Canis familiaris [12] = assay: Atrial conduction time by the compound in open chest anesthetized dog, after iv administration at a dose of 0.50 mg/kg.; type: functional, Canis lupus familiaris, Cardiac atrium; conditions: dose 0.5 mg/kg
Outline: (§6)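 Mongrel dogs anesthetized with sodium pentobarbital (30 mg/kg iv, then 5 mg/kg per h), chest opened, paced at BCL 300 ms. Atrial conduction time was taken as the interval between electrograms recorded at the proximal and distal sites of the atrial recording electrode array, before and after iv or intraduodenal dosing. Values are changes from control.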

Canis familiaris [13] = assay: Ventricular conduction time by the compound in open chest anesthetized dog, after iv administration at a dose of 0.50 mg/kg.; type: functional, Canis lupus familiaris, Heart; conditions: dose 0.5 mg/kg; outline: as §2
Canis familiaris [14] = species: Canis familiaris; assay: Maximum rate of rise of the upstroke of transmembrane potential, in canine Purkinje Fibers at a concentration of 0.10 uM at 1000 ms (simulating normal heart rate); type: functional; conditions: Canis lupus familiaris, Purkinje fiber; outline: as §1
Canis familiaris [15] = assay: Mean arterial pressure by the compound in open chest anesthetized dog, after iv administration at a dose of 0.25 mg/kg.; type: functional, Canis lupus familiaris, Artery; outline: as §3
Canis familiaris [16] = species: Canis familiaris; assay: Maximum rate of rise of the upstroke of transmembrane potential, in canine Purkinje Fibers at a concentration of 0.10 uM at 300 ms (simulating tachycardia); type: functional; conditions: Canis lupus familiaris, Purkinje fiber; outline: as §1
Canis familiaris [17] = assay: Mean arterial pressure by the compound in open chest anesthetized dog, after iv administration at a dose of 0.50 mg/kg.; type: functional, Canis lupus familiaris, Artery; conditions: dose 0.5 mg/kg; outline: as §3
Canis familiaris [18] = species: Canis familiaris; assay: Repolarization to reach -60mV, in canine Purkinje Fibers at a concentration of 0.10 uM at 300 ms (simulating tachycardia); type: functional, Canis lupus familiaris, Purkinje fiber; outline: as §1
Canis familiaris [19] = assay: Heart beat by the compound in open chest anesthetized dog, after iv administration at a dose of 0.50 mg/kg.; type: functional, Canis lupus familiaris; conditions: dose 0.5 mg/kg; outline: as §3
Canis familiaris [20] = species: Canis familiaris; assay: repolarization to reach -60mV, in canine Purkinje Fibers at a concentration of 0.10 uM at 1000 ms (simulating normal heart rate); type: functional, Canis lupus familiaris, Purkinje fiber; outline: as §5
Canis familiaris [21] = assay: Heart beat by the compound in open chest anesthetized dog, after iv administration at a dose of 0.05 mg/kg.; type: functional, Canis lupus familiaris; outline: as §3
Canis familiaris [22] = species: Canis familiaris; assay: repolarization to reach -60mV, in canine Purkinje Fibers at a concentration of 0.01 uM at 1000 ms (simulating normal heart rate); type: functional, Canis lupus familiaris, Purkinje fiber; outline: as §5
Canis familiaris [23] = assay: Atrial effective refractory period by the compound in open chest anesthetized dog, after iv administration at a dose of 0.05 mg/kg.; type: functional, Canis lupus familiaris, Cardiac atrium; outline: as §4
Canis familiaris [24] = assay: Atrial conduction time by the compound in open chest anesthetized dog, after iv administration at a dose of 0.25 mg/kg.; type: functional, Canis lupus familiaris, Cardiac atrium; outline: as §6
Canis familiaris [25] = assay: Ventricular effective refractory period by the compound in open chest anesthetized dog, after iv administration at a dose of 0.25 mg/kg.; type: functional, Canis lupus familiaris, Heart
Canis familiaris [26] = assay: Atrial conduction time by the compound in open chest anesthetized dog, after iv administration at a dose of 0.05 mg/kg.; type: functional, Canis lupus familiaris, Cardiac atrium; outline: as §6
Canis familiaris [27] = assay: Ventricular effective refractory period by the compound in open chest anesthetized dog, after iv administration at a dose of 0.05 mg/kg.; type: functional, Canis lupus familiaris, Heart
Canis familiaris [28] = assay: Ventricular conduction time by the compound in open chest anesthetized dog, after iv administration at a dose of 0.05 mg/kg.; type: functional, Canis lupus familiaris, Heart; outline: as §2
Canis familiaris [29] = species: Canis familiaris; assay: Maximum rate of rise of the upstroke of transmembrane potential, in canine Purkinje Fibers at a concentration of 0.01 uM at 1000 ms (simulating normal heart rate); type: functional; conditions: Canis lupus familiaris, Purkinje fiber; outline: as §1

## CN(CCOc1ccc(NS(C)(=O)=O)cc1)CCc1ccc(NS(C)(=O)=O)cc1 [DOFETILIDE]
Canis familiaris [1]
  APD: 22%
Canis familiaris [2]
  VCT: -5
Canis familiaris [3]
  Vmax: 2
Canis familiaris [4]
  MBP: 1
Canis familiaris [5]
  Vmax: 7
Canis familiaris [6]
  Vmax: 4
Canis familiaris [7]
  AERP: 60
Canis familiaris [8]
  APD: 67%
Canis familiaris [9]
  HR: -21
Canis familiaris [10]
  AERP: 65
Canis familiaris [11]
  VERP: 27
Canis familiaris [12]
  ACT: -9
Canis familiaris [13]
  VCT: -4
Canis familiaris [14]
  Vmax: 5
Canis familiaris [15]
  MBP: 1
Canis familiaris [16]
  Vmax: 5
Canis familiaris [17]
  MBP: -2
Canis familiaris [18]
  APD: 29%
Canis familiaris [19]
  HR: -24
Canis familiaris [20]
  APD: 85%
Canis familiaris [21]
  HR: -14
Canis familiaris [22]
  APD: 37%
Canis familiaris [23]
  AERP: 46
Canis familiaris [24]
  ACT: -6
Canis familiaris [25]
  VERP: 25
Canis familiaris [26]
  ACT: -4
Canis familiaris [27]
  VERP: 23
Canis familiaris [28]
  VCT: -4
Canis familiaris [29]
  Vmax: 4
